Data set [1] concerns DU-145. Briefly: Cytotoxicity against human DU145 cells by SRB method. The format is functional. Background: The SRB assay estimates cell density from bound dye.
In data set [2] the test system is KB. Description: Cytotoxicity against human KB cells by SRB method. The format is functional.
Data set [3] in a line: Cytotoxicity against human KBVIN cells by SRB method. The format is functional.
Data set [4] relates to A549. Description: Cytotoxicity against human A549 cells by SRB method. The format is functional.
Data set [5] in a line: […] partition coefficient, log P of the compound at pH 7.4 after 24 hrs by HPLC analysis. The format is physicochemical. The procedure, abridged: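 Compound dissolved at 1.0 mg/mL in […]. Log P taken from the ratio of HPLC peak areas in the […] and water phases.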
The nature of data set [6]: Aqueous solubility of the compound at pH 7.4 after 4 hrs by HPLC-UV method. The data set is classed as physicochemical. To be noted: buffer, pH 7.4, 4 h. The procedure, abridged: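 Solubility at pH 7.4: DMSO stock (1.0 mg/mL) diluted into phosphate buffer, final DMSO 1%; stirred 4 h at rt, centrifuged; saturated supernatant quantified by HPLC–UV against a standard curve (50–0.20 µg/mL in ACN). Triplicate samples.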

The target in data set [7] is T1, Tubulin (Homo sapiens) (UniProt P68371+Q9H4B7+P0DPH7+P68366+Q13509+Q71U36+P04350+Q3ZCM7+P07437+P68363+Q9BQE3+Q6PEY2+Q13885+Q9BVA1+Q9BUF5). Briefly: Competitive inhibition of [3H]colchicine binding to tubulin (unknown origin) at 5 uM after 10 mins by radioligand displacement assay. The data set is classed as protein-complex assay. The procedure, abridged: (§1)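 [3H]colchicine binding: 1.0 µM tubulin, 5.0 µM [3H]colchicine and inhibitor at 5.0 or 1.0 µM, 10 min at 37 °C, when control binding reaches about 40–60% of maximum. […] Percent inhibition reported.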
A general note: Loss of bound radioactivity is the signal in a displacement assay; it reports binding, not function.

The next data set addresses Tubulin. Briefly: Inhibition of tubulin assembly (unknown origin) preincubated for 15 mins followed by GTP addition measured after 20 mins by turbidimetric analysis. The data set is classed as protein-complex assay, Homo sapiens.
A further data set deals with Liver microsomes. Description: Half life in human liver microsomes at 1 uM by LC-MS analysis. The data set is classed as ADME, Microsome. A general note: Liver microsomes are a subcellular fraction often used to study metabolism.
Data set [8] has as its target T1, Tubulin (Homo sapiens). Briefly: Competitive inhibition of [3H]colchicine binding to tubulin (unknown origin) at 1 uM after 10 mins by radioligand displacement assay. The format is protein-complex assay. In outline: as §1
For data set [9], the system named is KB. Briefly: Cytotoxicity against human KB cells at 60 uM by SRB method. The data set is classed as functional, cell-based.
In the next data set the test system is KBVIN. Description: Cytotoxicity against human KBVIN cells at 60 uM by SRB method. The format is functional, cell-based.
Data set [10] concerns DU-145. Briefly: Cytotoxicity against human DU145 cells at 60 uM by SRB method. The data set is classed as functional, cell-based.
The subject of data set [11] is A549. Briefly: Cytotoxicity against human A549 cells at 60 uM by SRB method. The data set is classed as functional, cell-based.

Each structure is given as a SMILES string. Values after ≈ are worked out from the molar mass of the structure shown. Active and inactive are the calls of the source. The rule behind the calls is not given here.

For the molecule `COC(=O)c1cc(Br)cc(N2CCCc3cc(OC)ccc32)c1`, the GI50 turned out to be 1280 nM in the data set on DU-145 [1], 1370 nM in the data set on KB [2], 1270 nM in data set [3] and 1120 nM in the data set with A549 [4].
The corresponding values for `COc1ccc(N(C)c2cc(Cl)ccc2CO)cc1` are 16000 nM, 19500 nM, 18100 nM and 21700 nM.
The matching figures for `COC(=O)c1cc(Cl)cc(N2CCCc3cc(OC)ccc32)c1`: 1510 nM, 2330 nM, 1780 nM and 2230 nM.
`CNC(=O)c1cc(Br)cc(N(C)c2ccc(OC)cc2)c1`: the logD at 24 h in [5] is 4.02. This molecule yielded a solubility in data set [6] of 0.81 µg/mL (≈ 2.32 µM). For the same molecule, the inhibition on Tubulin (Homo sapiens) [7] is 71%. For the same molecule, the IC50 against Tubulin was found to be 2200 nM. Further, the GI50 in the data set with DU-145 [1] is 160 nM; with KB [2] it was 210 nM; in [3], 140 nM; in the data set with A549 [4], 250 nM.
As to `CNC(=O)c1cc(Cl)cc(N2CCCc3cc(OC)ccc32)c1`, the GI50 in the data set on DU-145 [1] turned out to be 1020 nM; in the data set on KB [2], 1040 nM; in data set [3] it was 430 nM; with A549 [4] it was 740 nM.
In the data set on Liver microsomes, `CNc1nc(N2CCCc3cc(OC)ccc32)c2ccccc2n1` returned a t1/2 of 25.97 min. Further, the logD at 24 h in [5] was found to be 1.07. Further, the solubility in data set [6] was 7.21 µg/mL (≈ 22.5 µM). Also, the results for the inhibition on Tubulin (Homo sapiens) [8] and on Tubulin (Homo sapiens) [7] were 76% and 95%, respectively. This molecule returned an IC50 against Tubulin of 920 nM. Besides, the GI50 turned out to be 23 nM in the data set with DU-145 [1], 25 nM in the data set with KB [2], 29 nM in data set [3] and 27 nM in the data set on A549 [4].
With `COC(=O)c1ccc(Cl)nc1N(C)c1ccc(OC)cc1`, the GI50 with DU-145 [1] stood at 210 nM; with KB [2] it was 260 nM; in data set [3], 200 nM; in the data set with A549 [4], 230 nM.
Take `COc1ccc(N(C)c2cc(Br)cc(C(=O)O)c2)cc1`: the “growth inhibition (GI)” value in the data set with KB [9], with KBVIN, in the data set on DU-145 [10] and in the data set with A549 [11] was “inactive” each time.
On to `CNC(=O)c1cc(Cl)cc(N(C)c2ccc(OC)cc2)c1`, for which the GI50 in the data set on DU-145 [1] came to 230 nM; in the data set on KB [2] it was 300 nM; in [3] it was 230 nM; in the data set on A549 [4] it was 270 nM.
For the molecule `COC(=O)c1ccc(Cl)cc1N(C)c1ccc(OC)cc1`, the GI50 worked out at 1680 nM in the data set with DU-145 [1], 1980 nM with KB [2], 1890 nM in data set [3] and 3360 nM with A549 [4].
On to `COC(=O)c1cc(Br)cc(N(C)c2ccc(OC)cc2)c1`, for which the GI50 amounted to 970 nM in the data set with DU-145 [1], 1360 nM in the data set on KB [2], 1200 nM in [3] and 1240 nM in the data set with A549 [4].
The corresponding values for `CNC(=O)c1cc(N(C)c2ccc(OC)cc2)cc(C(F)(F)F)c1` are 11900 nM, 12300 nM, 12600 nM and 14700 nM.
With `CC(=O)O[C@H]1C(=O)[C@@]2(C)[C@H]([C@H](OC(=O)c3ccccc3)[C@]3(O)C[C@H](OC(=O)[C@H](O)[C@@H](NC(=O)c4ccccc4)c4ccccc4)C(C)=C1C3(C)C)[C@]1(OC(C)=O)CO[C@@H]1C[C@@H]2O` [PACLITAXEL], the GI50 in the data set on DU-145 [1] stood at 6 nM; with KB [2] it was 6.4 nM; in data set [3], 1210 nM; in the data set with A549 [4] it was 7.6 nM.
Molecule `COc1ccc2c(c1)CCCN2c1cc(C)nc2ccccc12` registered a t1/2 in the data set on Liver microsomes of 7.89 min. In [5], the logD at 24 h was 3.98. This molecule displayed a solubility in data set [6] of 3.21 µg/mL (≈ 10.5 µM). Also, the inhibition worked out at 61% at Tubulin (Homo sapiens) [8] and 87% on Tubulin (Homo sapiens) [7]. Besides, it took 1000 nM to reach half-maximal inhibition against Tubulin (IC50). For the same molecule, the GI50 came to 38 nM in the data set with DU-145 [1], 91 nM with KB [2], 55 nM in data set [3] and 45 nM in the data set on A549 [4].
As to `COC(=O)c1cc(Cl)cc(N(C)c2ccc(OC)cc2)c1`, the GI50 with DU-145 [1] stood at 1460 nM; in the data set with KB [2] it was 1610 nM; in data set [3] it was 1570 nM; with A549 [4], 1600 nM.
The matching figures for `COCc1ccc(Cl)cc1N(C)c1ccc(OC)cc1`: 3130 nM, 5240 nM, 2850 nM and 4530 nM.
In the case of `COc1ccc2c(c1)CCCN2c1nc(C)nc2ccccc12`, the t1/2 in the data set on Liver microsomes is on record as 25.19 min. This molecule also registered a logD at 24 h in data set [5] of 3.65. Besides, the solubility in [6] amounted to 7.67 µg/mL (≈ 25.1 µM). Further, the inhibition amounted to 89% on Tubulin (Homo sapiens) [8] and 98% at Tubulin (Homo sapiens) [7]. At Tubulin, this molecule had an IC50 of 1000 nM. Moreover, the GI50 amounted to 15 nM in the data set with DU-145 [1], 11 nM with KB [2], 18 nM in data set [3] and 18 nM with A549 [4].
As to `COc1ccc(N(C)c2cc(Br)cc(C(=O)N(C)C)c2)cc1`, the GI50 in the data set on DU-145 [1] was determined as 3340 nM; with KB [2], 6520 nM; in data set [3], 2380 nM; in the data set on A549 [4], 2830 nM.
In turn, `COc1ccc2c(c1)CCCN2c1nc(Cl)nc2ccccc12` had a logD at 24 h in data set [5] of 4.13. The results for the inhibition on Tubulin (Homo sapiens) [8] and on Tubulin (Homo sapiens) [7] were 95% and 99%, respectively. On Tubulin, this molecule returned an IC50 of 930 nM. This molecule also had a GI50 in the data set with DU-145 [1] of 1.5 nM.
`COc1ccc2c(c1)CCCN2c1cc(Br)cc(C(=O)NC2CC2)c1` yielded a logD at 24 h in data set [5] of 4.75. The molecule also yielded a solubility in data set [6] of 0.26 µg/mL (≈ 0.648 µM). At Tubulin (Homo sapiens) [7], the inhibition amounted to 75%. This molecule also had an IC50 against Tubulin of 1000 nM. The GI50 in the data set on DU-145 [1] came to 150 nM; in the data set with KB [2], 160 nM; in [3], 190 nM; with A549 [4], 170 nM.
`COc1ccc2c(c1)CCCN2c1cccc2ccccc12`: the GI50 was determined as 14800 nM in the data set on DU-145 [1], 15600 nM in the data set with KB [2], 17600 nM in data set [3] and 17800 nM in the data set on A549 [4].
The corresponding values for `COC(=O)c1cc(N(C)c2ccc(OC)cc2)cc(C(F)(F)F)c1` are 11500 nM, 13500 nM, 13100 nM and 15100 nM.
For `COc1ccc(N(C)c2cc(Br)cc(C(=O)NC3CCCC3)c2)cc1`, the GI50 with DU-145 [1] came out at 110 nM; in the data set with KB [2], 120 nM.
`CNC(=O)c1cc(Br)cc(N2CCCc3cc(OC)ccc32)c1`: the GI50 in the data set with DU-145 [1] was 560 nM; with KB [2], 630 nM; in data set [3], 930 nM; in the data set on A549 [4], 370 nM.
The corresponding values for `CNC(=O)c1ccc(Cl)cc1N(C)c1ccc(OC)cc1` are 98900 nM, 188000 nM, 61000 nM and 43200 nM.
In turn, `COc1ccc(N(C)c2cc(Br)cc(C(=O)NC3CC3)c2)cc1` yielded a logD at 24 h in data set [5] of 4.33. Besides, the solubility in data set [6] is 0.16 µg/mL (≈ 0.426 µM). The molecule also yielded an inhibition on Tubulin (Homo sapiens) [7] of 69%. The molecule further registered an IC50 at Tubulin of 1600 nM. In the data set on KB [2], the GI50 stood at 170 nM.

For orientation: GI50 means the concentration at which growth is held to half of that of the control. Read a high GI50 as less potent growth inhibition. The term logD denotes lipophilicity at a set pH, counting ionised and neutral species. A low value points to lower lipophilicity. The term solubility denotes how much of the substance goes into solution per volume. A higher solubility goes with much dissolved substance. For orientation: inhibition means how much of the control response was suppressed. For orientation: IC50 means the concentration at which inhibition is half-maximal. Read a low IC50 as greater potency.

For the origin of these results see ChEMBL document CHEMBL2417522, “N-aryl-6-methoxy-1,2,3,4-tetrahydroquinolines: a novel class of antitumor agents targeting the colchicine site on tubulin” (Eur J Med Chem, 2013).
